What follows are compounds tested on human red blood cells (RBC) (assay: Sorbitol accumulation in RBC under high glucose conditions). Details: ex vivo high glucose conditions.
Format: cell-based
Summary of the method: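 Fasted healthy male donors' heparinised blood; RBC washed three times in isotonic saline at 4 °C, resuspended in Krebs-Ringer bicarbonate pH 7.4 (5% CO2). Duplicates incubated 3 h, 37 °C, 5% CO2, with 5.5 or 55 mM glucose, with test compound at 1.4–20 µM. Cells homogenised in 0.8 M perchloric acid, spun, supernatant adjusted to pH 3.5 with K2CO3; sorbitol measured fluorometrically.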
`COc1cc(C(CC(=O)N2CCC(c3cn(Cc4ccccc4)c4ccccc34)CC2=O)c2cn(Cc3ccccc3)c3ccccc23)cc(OC)c1OC` (stereo not drawn) [Compound 3c, 1-(3-(1-Benzyl-1H-indol-3-yl)-3-(3,4,5-trimethoxyphenyl)propanoyl)-4-(1-benzyl-1H-indol-3-yl)piperidin-2-one] was tested, and the “effect on sorbitol accumulation (in words)” value (“effect” for short) was “inhibited the sorbitol accumulation”. `COc1ccc2[nH]cc(C(CC(=O)N3CCC=CC3=O)c3cc(OC)c(OC)c(OC)c3)c2c1` (stereo not drawn) [Compound 2j, 1-(3-(5-Methoxy-1H-indol-3-yl)-3-(3,4,5-trimethoxyphenyl)propanoyl)-5,6-dihydropyridin-2(1H)-one] was tested, and the “effect” value was “inhibited the sorbitol accumulation”. In the case of `COc1cc(C(CC(=O)N2CCC(c3c(-c4ccccc4)[nH]c4ccccc34)CC2=O)c2c(-c3ccccc3)[nH]c3ccccc23)cc(OC)c1OC` (stereo not drawn) [Compound 3e, 1-(3-(3,4,5-Trimethoxyphenyl)-3-(2-phenyl-1H-indol-3-yl)propanoyl)-4-(2-phenyl-1H-indol-3-yl)piperidin-2-one], the “effect” value is reported as “inhibited the sorbitol accumulation”.

These compounds were tested against recombinant human ALR2 (Homo sapiens, UniProt P15121) (assay: ALR2 inhibition assay). Details: not given.
Format: biochemical
Compound `COc1cc(C(CC(=O)N2CCC=CC2=O)c2c[nH]c3ccc(I)cc23)cc(OC)c1OC` (stereo not drawn) [Compound 2f, 1-(3-(5-Iodo-1H-indol-3-yl)-3-(3,4,5-trimethoxyphenyl)propanoyl)-5,6-dihydropyridin-2(1H)-one] has an IC50 greater than 500 µM. Compound `COc1cc(/C=C/C(=O)n2c(=O)oc3ccccc32)cc(OC)c1OC` [Compound 35, (E)-3-(3-(3,4,5-Trimethoxyphenyl)acryloyl)benzo[d]oxazol-2(3H)-one] has an IC50 greater than 500 µM. Compound `O=C1C=CCCN1C(=O)/C=C/C=C/c1ccc2c(c1)OCO2` [Compound 30, 1-((2E,4E)-5-(Benzo[d][1,3]dioxol-5-yl)penta-2,4-dienoyl)-5,6-dihydropyridin-2(1H)-one] has an IC50 of 500 µM. For `COc1cc(C(CC(=O)O)c2c(C)[nH]c3ccccc23)cc(OC)c1OC` (stereo not drawn) [Compound 4, 3-(3,4,5-Trimethoxyphenyl)-3-(2-methyl-1H-indol-3-yl) propanoic acid], the IC50 was 72 µM. With `COc1cc(/C=C/C(=O)N2CCC=C(C(O)c3ccc([N+](=O)[O-])cc3)C2=O)cc(OC)c1OC` (stereo not drawn) [Compound 32d, (E)-3-(Hydroxy(4-nitrophenyl)methyl)-1-(3-(3,4,5-trimethoxyphenyl)acryloyl)-5,6-dihydropyridin-2(1H)-one] the IC50 was greater than 500 µM. For `COc1cc(/C=C/C(=O)N2CCC=C(C(O)c3ccc(F)cc3)C2=O)cc(OC)c1OC` (stereo not drawn) [Compound 32b, (E)-3-((4-Fluorophenyl)(hydroxy)methyl)-1-(3-(3,4,5-trimethoxyphenyl)acryloyl)-5,6-dihydropyridin-2(1H)-one], the IC50 was greater than 500 µM. `COc1cc(/C=C/C(=O)N2CCC=C(C(O)c3ccc(C)cc3)C2=O)cc(OC)c1OC` (stereo not drawn) [Compound 32i, (E)-3-(Hydroxy(p-tolyl)methyl)-1-(3-(3,4,5-trimethoxyphenyl)acryloyl)-5,6-dihydropyridin-2(1H)-one] was tested, and the IC50 was greater than 500 µM. `COc1ccc(OC)c(/C=C/C(=O)N2CCC=CC2=O)c1` [Compound 14, (E)-1-(3-(2,5-Dimethoxyphenyl)acryloyl)-5,6-dihydropyridin-2(1H)-one] showed an IC50 greater than 500 µM. With `O=C1C=CCCN1C(=O)/C=C/c1cccc(C(F)(F)F)c1` [Compound 13, (E)-1-(3-(3-(Trifluoromethyl)phenyl)acryloyl)-5,6-dihydropyridin] the IC50 was 400 µM. `COc1cc(C(CC(=O)N2CCC=CC2=O)c2cn(C)c3ccccc23)cc(OC)c1OC` (stereo not drawn) [Compound 2b, 1-(3-(3,4,5-Trimethoxyphenyl)-3-(1-methyl-1H-indol-3-yl)propanoyl)-5,6-dihydropyridin-2(1H)-one] showed an IC50 of 100 µM. `COc1cc(/C=C/C(=O)N2CCCC2=O)cc(OC)c1OC` [Compound 34, (E)-1-(3-(3,4,5-Trimethoxyphenyl)acryloyl)pyrrolidin-2-one] gave an IC50 greater than 500 µM. `COc1cc(C(CC(=O)N2CCC(c3c[nH]c4ccc(I)cc34)CC2=O)c2c[nH]c3ccc(I)cc23)cc(OC)c1OC` (stereo not drawn) [Compound 3f, 1-(3-(5-Iodo-1H-indol-3-yl)-3-(3,4,5-trimethoxyphenyl)propanoyl)-4-(5-iodo-1H-indol-3-yl)piperidin-2-one] gave an IC50 greater than 500 µM. Work on `O=C1C=CCCN1C(=O)C=Cc1ccccc1` [Compound 12, 1-Cinnamoyl-5,6-dihydropyridin-2(1H)-one] yielded an IC50 greater than 500 µM. `COc1cc(/C=C/C(=O)N2CCC=C(C(O)c3ccccn3)C2=O)cc(OC)c1OC` (stereo not drawn) [Compound 32f, (E)-3-(Hydroxy(pyridin-2-yl)methyl)-1-(3-(3,4,5-trimethoxyphenyl)acryloyl)-5,6-dihydropyridin-2(1H)-one] gave an IC50 greater than 500 µM. Compound `COc1cc(C(CC(=O)N2CCC(c3cn(C)c4ccccc34)CC2=O)c2cn(C)c3ccccc23)cc(OC)c1OC` (stereo not drawn) [Compound 3b, 1-(3-(3,4,5-Trimethoxyphenyl)-3-(1-methyl-1H-indol-3-yl)propanoyl)-4-(1-methyl-1H-indol-3-yl)piperidin-2-one] has an IC50 greater than 500 µM. `COc1cc(/C=C/C(=O)N2CCC=C(C(O)c3ccc4ccccc4c3)C2=O)cc(OC)c1OC` (stereo not drawn) [Compound 32h, (E)-3-(Hydroxy(naphthalen-2-yl)methyl)-1-(3-(3,4,5-trimethoxyphenyl)acryloyl)-5,6-dihydropyridin-2(1H)-one] showed an IC50 greater than 500 µM. In the case of `O=C1C=CCCN1C(=O)/C=C/c1ccc2ccccc2c1` [Compound 18, (E)-1-(3-(Naphthalen-2-yl)acryloyl)-5,6-dihydropyridin-2(1H)-one], the IC50 is reported as 350 µM. With `O=C1C=CCCN1C(=O)/C=C/c1cccc(Oc2ccccc2)c1` [Compound 20, (E)-1-(3-(3-Phenoxyphenyl)acryloyl)-5,6-dihydropyridin-2(1H)-one] the IC50 was greater than 500 µM. `COC(=O)/C=C/c1cc(OC)c(OC)c(OC)c1` [Compound 5, (E)-Methyl 3-(3,4,5-trimethoxyphenyl)acrylate] was tested, and the IC50 was greater than 500 µM. With `COc1cc(C(CC(=O)N2CCC=CC2=O)c2c[nH]c3ccccc23)cc(OC)c1OC` (stereo not drawn) [Compound 2a, 1-(3-(1H-Indol-3-yl)-3-(3,4,5-trimethoxyphenyl)propanoyl)-5,6-dihydropyridin-2(1H)-one] the IC50 was greater than 500 µM. For `COc1cc(/C=C/C(=O)N2CCC=C(C(O)c3ccccc3[N+](=O)[O-])C2=O)cc(OC)c1OC` (stereo not drawn) [Compound 32c, (E)-3-(Hydroxy(2-nitrophenyl)methyl)-1-(3-(3,4,5-trimethoxyphenyl)acryloyl)-5,6-dihydropyridin-2(1H)-one], the IC50 was greater than 500 µM. With `COc1cc(/C=C/C(=O)N2CCC=C(C(O)c3ccccc3)C2=O)cc(OC)c1OC` (stereo not drawn) [Compound 32j, (E)-3-(Hydroxy(phenyl)methyl)-1-(3-(3,4,5-trimethoxyphenyl)acryloyl)-5,6-dihydropyridin-2(1H)-one] the IC50 was greater than 500 µM. `COc1cc(/C=C/C(=O)N2CCCCC2)cc(OC)c1OC` [Compound 33, (E)-1-(Piperidin-1-yl)-3-(3,4,5-trimethoxyphenyl) prop-2-en-1-one] showed an IC50 greater than 500 µM. `O=C1C=CCCN1C(=O)/C=C/c1cccs1` [Compound 22, (E)-1-(3-(Thiophen-2-yl)acryloyl)-5,6-dihydropyridin-2(1H)-one] gave an IC50 greater than 500 µM. Work on `COc1cc(/C=C/C(=O)N2CCC=C(C(O)c3ccc(C#N)cc3)C2=O)cc(OC)c1OC` (stereo not drawn) [Compound 32e, (E)-4-(Hydroxy(2-oxo-1-(3-(3,4,5-trimethoxyphenyl)acryloyl)-1,2,5,6-tetrahydropyridin-3-yl)methyl)benzonitrile] yielded an IC50 greater than 500 µM. With `COc1cc(/C=C/C(=O)N2CCC=CC2=O)cc(OC)c1OC` [Compound 1, 5,6-Dihydro-1-((E)-3-(3,4,5-trimethoxyphenyl)acryloyl) pyridin-2(1H)-one] the “ALR2 inhibitory activity (in words)” value was “moderate activity”. For `O=C1C=CCCN1C(=O)/C=C/c1ccc2c(c1)OCO2` [Compound 16, (E)-1-(3-(Benzo[d][1,3]dioxol-5-yl)acryloyl)-5,6-dihydropyridin-2(1H)-one], the IC50 was greater than 500 µM. Work on `COc1cc(C(CC(=O)N2CCC(c3c[nH]c4ccccc34)CC2=O)c2c[nH]c3ccccc23)cc(OC)c1OC` (stereo not drawn) [Compound 3a, 1-(3-(1H-Indol-3-yl)-3-(3,4,5-trimethoxyphenyl)propanoyl)-4-(1H-indol-3-yl)piperidin-2-one] yielded an IC50 of 80 µM. In the case of `O=C1C=CCCN1C(=O)/C=C/c1ccc(Cl)cc1` [Compound 17, (E)-1-(3-(4-Chlorophenyl)acryloyl)-5,6-dihydropyridin-2(1H)-one], the IC50 is reported as greater than 500 µM.

Same assay, conditions: Michael adducts from N-benzyl / phenyl indoles
`COc1cc(C(CC(=O)N2CCC(c3cn(Cc4ccccc4)c4ccccc34)CC2=O)c2cn(Cc3ccccc3)c3ccccc23)cc(OC)c1OC` (stereo not drawn) [Compound 3c, 1-(3-(1-Benzyl-1H-indol-3-yl)-3-(3,4,5-trimethoxyphenyl)propanoyl)-4-(1-benzyl-1H-indol-3-yl)piperidin-2-one] was tested, and the “enhancement of ALR2 inhibitory activity” value was 40 folds. In the case of `COc1cc(C(CC(=O)N2CCC(c3c(-c4ccccc4)[nH]c4ccccc34)CC2=O)c2c(-c3ccccc3)[nH]c3ccccc23)cc(OC)c1OC` (stereo not drawn) [Compound 3e, 1-(3-(3,4,5-Trimethoxyphenyl)-3-(2-phenyl-1H-indol-3-yl)propanoyl)-4-(2-phenyl-1H-indol-3-yl)piperidin-2-one], the “enhancement of ALR2 inhibitory activity” value is reported as 40 folds.

Same assay, conditions: average of four experimental values
In the case of `COc1cc(/C=C/C(=O)N2CCC=C(C(O)c3cccs3)C2=O)cc(OC)c1OC` (stereo not drawn) [Compound 32g, (E)-3-(Hydroxy(thiophen-2-yl)methyl)-1-(3-(3,4,5-trimethoxyphenyl)acryloyl)-5,6-dihydropyridin-2(1H)-one], the IC50 is reported as greater than 500 µM. In the case of `O=C1C=CCCN1C(=O)/C=C/c1ccc(Br)cc1` [Compound 15, (E)-1-(3-(4-Bromophenyl)acryloyl)-5,6-dihydropyridin-2(1H)-one], the IC50 is reported as 350 µM.

Reference: PMC3857970 (European journal of medicinal chemistry, 2012)
